Measurements: paper PMC4818746 (Annals of Clinical and Translational Neurology, 2016)

How the values were obtained:
LRRK2-G2019S [1] = biological target: T1, LRRK2-G2019S (Homo sapiens, UniProt Q5S007, G2019S); assay: Filter-binding kinase assay, G2019S activity on LRRKtide; assay type: biochemical
Summary of the method: (§1)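 Recombinant LRRK2 G2019S (0.8 μg) with 5 μg synthetic peptide substrate, 10 μCi [γ32P]ATP and 1X kinase buffer in 40 μL, incubated at 30°C for 20 min. 10 μL of reaction spotted onto P81 phosphocellulose disks, washed twice in 75 mmol/L phosphoric acid, then counted by liquid scintillation. Reported as mean CPM ± SEM (n = 4) of phosphorylated peptide.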

LRRK2-G2019S [2] = biological target: T1, LRRK2-G2019S; assay: Filter-binding kinase assay, G2019S activity on PEPrx3; assay type: biochemical
Summary of the method: as §1

LRRK2-G2019S [3] = biological target: T1, LRRK2-G2019S; assay: Radiometric kinase assay, LRRK2-G2019S activity on MBP; assay type: biochemical; conditions: for reduction of p-MBP: G2019S on MBP, 2 μmol/L antioxidant, relative to vehicle control; for inhibition of p-MBP (in words): screen of 84 antioxidants, 2 μmol/L
[4] = system: ddc‐GAL4‐hLRRK2 G2019S flies; assay: Oxidative state assays; assay type: in vivo, Drosophila; conditions: 10 μmol/L in food, relative fluorescence, control 31,756 ± 4142
[5] = system: LRRK2 G2019S‐expressing transgenic flies; assay: Number of TH+ DA neurons in G2019S fly brains; assay type: in vivo, Drosophila; conditions: 10 μmol/L in diet; for increase in number of neurons in PPM3: 60 days posteclosion
Summary of the method: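 G2019S transgenic flies (ddc-GAL4 driver) fed cornmeal food containing test compound at 10 μmol/L (DMSO) or plain food, at 25°C. Whole-mount adult brains dissected 60 days after eclosion and immunostained with rabbit anti-TH (1:200). DA neurons scored per cluster, including PPM3, by confocal microscopy. Given as mean count per cluster (n = 4; cohort of 20).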

[6] = cited from earlier work
dopaminergic neurons = conditions: mouse; cited from earlier work
[7] = system: LRRK2 G2019S‐expressing transgenic flies; assay: Climbing assay; assay type: in vivo, Drosophila; conditions: 10 μmol/L in diet
[8] = system: LRRK2 G2019S‐expressing transgenic flies; assay: Lifespan / survival of G2019S flies; assay type: in vivo, Drosophila; conditions: nonsignificant
Summary of the method: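 ddc-GAL4-hLRRK2 G2019S flies raised at 25°C on cornmeal food, replaced every 2 days, either plain or with test compound in DMSO added at 10 μmol/L. Read-out is the percentage of surviving flies; n = 4 cohorts of 60.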

LRRK2-WT = LRRK2-WT (Homo sapiens, UniProt Q5S007); assay: Radiometric kinase assay, LRRK2-WT activity on MBP; assay type: biochemical; conditions: IC50 against LRRK2-WT, MBP substrate
LRRK2-WT, sequence (Q5S007 whole entry): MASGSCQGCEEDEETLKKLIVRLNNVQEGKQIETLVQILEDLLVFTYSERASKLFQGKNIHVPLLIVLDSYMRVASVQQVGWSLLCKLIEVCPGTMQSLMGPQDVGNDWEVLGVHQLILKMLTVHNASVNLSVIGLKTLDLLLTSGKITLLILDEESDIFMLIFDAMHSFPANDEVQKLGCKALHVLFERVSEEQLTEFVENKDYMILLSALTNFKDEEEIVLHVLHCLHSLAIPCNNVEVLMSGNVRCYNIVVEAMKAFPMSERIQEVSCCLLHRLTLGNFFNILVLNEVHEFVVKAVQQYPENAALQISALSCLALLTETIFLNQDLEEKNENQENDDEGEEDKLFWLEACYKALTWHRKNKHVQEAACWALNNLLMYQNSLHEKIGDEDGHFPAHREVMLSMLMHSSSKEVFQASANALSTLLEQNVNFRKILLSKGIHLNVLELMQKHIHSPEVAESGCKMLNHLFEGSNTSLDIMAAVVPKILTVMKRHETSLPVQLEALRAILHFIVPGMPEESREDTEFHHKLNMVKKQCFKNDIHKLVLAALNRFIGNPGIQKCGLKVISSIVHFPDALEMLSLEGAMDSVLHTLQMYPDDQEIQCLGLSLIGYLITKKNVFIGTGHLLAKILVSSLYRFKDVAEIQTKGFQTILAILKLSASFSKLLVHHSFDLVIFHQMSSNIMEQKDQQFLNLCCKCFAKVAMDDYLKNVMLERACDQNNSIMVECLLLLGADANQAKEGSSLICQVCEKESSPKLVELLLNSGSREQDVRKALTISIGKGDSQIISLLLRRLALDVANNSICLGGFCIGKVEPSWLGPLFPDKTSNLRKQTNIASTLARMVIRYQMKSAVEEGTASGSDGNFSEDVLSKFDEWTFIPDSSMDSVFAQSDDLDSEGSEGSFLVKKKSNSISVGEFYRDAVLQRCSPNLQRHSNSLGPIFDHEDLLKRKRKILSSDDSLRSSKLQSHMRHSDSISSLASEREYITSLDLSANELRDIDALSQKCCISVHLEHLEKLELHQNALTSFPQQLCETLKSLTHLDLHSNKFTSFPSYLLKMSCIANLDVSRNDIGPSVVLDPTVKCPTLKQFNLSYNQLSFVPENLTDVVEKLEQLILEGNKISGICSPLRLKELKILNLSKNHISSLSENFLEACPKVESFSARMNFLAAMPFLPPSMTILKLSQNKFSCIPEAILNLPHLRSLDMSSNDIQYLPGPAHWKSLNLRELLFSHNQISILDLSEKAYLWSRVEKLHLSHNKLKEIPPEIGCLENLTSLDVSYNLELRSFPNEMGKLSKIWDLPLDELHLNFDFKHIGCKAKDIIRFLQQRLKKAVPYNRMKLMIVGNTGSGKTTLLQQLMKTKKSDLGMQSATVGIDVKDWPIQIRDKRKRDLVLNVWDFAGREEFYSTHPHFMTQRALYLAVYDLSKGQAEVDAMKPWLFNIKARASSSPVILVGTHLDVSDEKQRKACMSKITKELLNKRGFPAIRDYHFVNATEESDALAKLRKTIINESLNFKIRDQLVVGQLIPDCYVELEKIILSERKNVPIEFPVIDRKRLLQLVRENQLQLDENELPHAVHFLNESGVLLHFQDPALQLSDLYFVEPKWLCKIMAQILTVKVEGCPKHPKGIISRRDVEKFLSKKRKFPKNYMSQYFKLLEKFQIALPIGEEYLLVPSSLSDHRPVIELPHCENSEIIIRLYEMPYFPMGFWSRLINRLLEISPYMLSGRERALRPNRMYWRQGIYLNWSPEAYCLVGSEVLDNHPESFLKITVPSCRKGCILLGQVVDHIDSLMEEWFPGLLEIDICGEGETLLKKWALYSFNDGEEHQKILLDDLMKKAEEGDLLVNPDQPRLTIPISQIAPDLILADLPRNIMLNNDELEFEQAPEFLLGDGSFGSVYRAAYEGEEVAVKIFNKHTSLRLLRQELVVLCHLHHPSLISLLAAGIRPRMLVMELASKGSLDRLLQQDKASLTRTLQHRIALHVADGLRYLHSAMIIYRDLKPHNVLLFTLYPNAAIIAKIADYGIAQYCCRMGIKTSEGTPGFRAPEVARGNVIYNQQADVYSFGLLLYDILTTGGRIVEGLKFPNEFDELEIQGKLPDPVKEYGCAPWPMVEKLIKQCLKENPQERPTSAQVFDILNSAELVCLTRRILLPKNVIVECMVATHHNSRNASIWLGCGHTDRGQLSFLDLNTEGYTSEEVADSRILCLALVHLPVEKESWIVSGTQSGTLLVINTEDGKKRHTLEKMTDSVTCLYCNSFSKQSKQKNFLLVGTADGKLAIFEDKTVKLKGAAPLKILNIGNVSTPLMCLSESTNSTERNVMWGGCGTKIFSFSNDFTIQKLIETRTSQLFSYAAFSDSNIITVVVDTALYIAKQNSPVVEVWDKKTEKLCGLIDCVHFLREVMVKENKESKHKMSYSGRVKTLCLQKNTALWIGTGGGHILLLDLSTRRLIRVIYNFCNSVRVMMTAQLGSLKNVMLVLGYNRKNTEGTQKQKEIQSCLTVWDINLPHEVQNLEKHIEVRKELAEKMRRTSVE

T1 sequence (Q5S007 whole entry G2019S): as the sequence (Q5S007 whole entry) above, with G2019S counted along it

O=c1cc(-c2ccccc2)oc2cc(O)c(O)c(O)c12 [Baicalein]
kinase activity toward LRRKtide (in words) (LRRK2-G2019S [1]): most significantly reduced | kinase activity toward PEPrx3 (in words) (LRRK2-G2019S [2]): most significantly reduced

COc1cc(/C=C/C(=O)CC(=O)/C=C/c2ccc(O)c(OC)c2)ccc1O [Curcumin]
reduction of p-MBP (LRRK2-G2019S [3]): ~ 90%

O=c1ccc2cc(O)c(O)cc2o1 [Esculetin]
kinase activity toward LRRKtide (in words) (LRRK2-G2019S [1]): most significantly reduced | kinase activity toward PEPrx3 (in words) (LRRK2-G2019S [2]): most significantly reduced | level of H2O2 in brain lysates [4]: 20,220 ± 1909 | increase in number of neurons in PPM3 [5]: up to 55% | crossing of the blood–brain barrier [6]: readily cross the blood–brain barrier | protection of dopaminergic neurons against MPP+ (dopaminergic neurons): protect dopaminergic neurons against MPP+

N[C@@H](CCC(=O)N[C@@H](CS)C(=O)NCC(=O)O)C(=O)O [Glutathione]
inhibition of p-MBP (in words) (LRRK2-G2019S [3]): Weak or noninhibitory

Cc1cc2c(C(C)C)c(O)c(O)c(C=O)c2c(O)c1-c1c(C)cc2c(C(C)C)c(O)c(O)c(C=O)c2c1O [Gossypol]
kinase activity toward LRRKtide (in words) (LRRK2-G2019S [1]): most significantly reduced | kinase activity toward PEPrx3 (in words) (LRRK2-G2019S [2]): most significantly reduced

Oc1cc(O)cc(/C=C/c2ccc(O)c(O)c2)c1 [Piceatannol]
kinase activity toward LRRKtide (in words) (LRRK2-G2019S [1]): most significantly reduced | kinase activity toward PEPrx3 (in words) (LRRK2-G2019S [2]): most significantly reduced | level of H2O2 in brain lysates [4]: 20,061 ± 2910 | increase in number of neurons in PPM3 [5]: up to 55% | increase in climbing scores [7]: up to 22%

CC(C)(Sc1cc(C(C)(C)C)c(O)c(C(C)(C)C)c1)Sc1cc(C(C)(C)C)c(O)c(C(C)(C)C)c1 [Probucol]
inhibition of p-MBP (in words) (LRRK2-G2019S [3]): Weak or noninhibitory | viability of TH+ neurons (in words) [5]: did not improve | decrease in lifespan [8]: 11%

O=C(/C=C/c1ccc(O)c(O)c1)O[C@H](Cc1ccc(O)c(O)c1)C(=O)O [Rosmarinic acid]
kinase activity toward LRRKtide (in words) (LRRK2-G2019S [1]): most significantly reduced | kinase activity toward PEPrx3 (in words) (LRRK2-G2019S [2]): most significantly reduced

CN[C@@H]1C[C@H]2O[C@@](C)([C@@H]1OC)n1c3ccccc3c3c4c(c5c6ccccc6n2c5c31)C(=O)NC4 [Staurosporine]
LRRK2 kinase activity (in words) (LRRK2-G2019S [3]; 10^−3 and 10^−1 μmol/L staurosporine, Fig. 1C): reduced kinase activity

CC1=CC(=O)C(C(C)C)=CC1=O [Thymoquinone]
IC50 (LRRK2-G2019S [3]; IC50 against LRRK2-G2019S, MBP substrate): 125 nM | IC50 (LRRK2-WT): 673 nM | kinase activity toward LRRKtide (in words) (LRRK2-G2019S [1]): most significantly reduced | kinase activity toward PEPrx3 (in words) (LRRK2-G2019S [2]): most significantly reduced | level of H2O2 in brain lysates [4]: 18,445 ± 1229 | increase in number of neurons in PPM3 [5]: up to 55% | increase in climbing scores [7]: ≤ 17% | crossing of the blood–brain barrier [6]: readily cross the blood–brain barrier | protection of dopaminergic neurons against MPP+ (dopaminergic neurons): protect dopaminergic neurons against MPP+

CCCCCCCCOC(=O)/C=C/c1ccc(O)c(O)c1 [n-Octyl caffeate]
reduction of p-MBP (LRRK2-G2019S [3]): ~ 90%

CC1=C(/C=C/C(C)=C/C=C/C(C)=C/C=C/C=C(C)/C=C/C=C(C)/C=C/C2=C(C)CCCC2(C)C)C(C)(C)CCC1 [β-carotene]
inhibition of p-MBP (in words) (LRRK2-G2019S [3]): Weak or noninhibitory

Cc1c(O)cc2c(c1C)O[C@](C)(CCC[C@H](C)CCC[C@H](C)CCCC(C)C)CC2 [γ‐Tocopherol]
reduction of p-MBP (LRRK2-G2019S [3]): ~ 90%
